Results taken from ChEMBL document CHEMBL1157359, “Binding of ceftobiprole and comparators to the penicillin-binding proteins of Escherichia coli, Pseudomonas aeruginosa, Staphylococcus aureus, and Streptococcus pneumoniae” (Antimicrob Agents Chemother, 2007).
Converted amounts (≈) assume the structure as drawn.

Experiments:
[1] = Inhibition of bocillin FL binding to penicillin-susceptible Streptococcus pneumoniae OC 8865 penicillin-binding protein 1a
Method in brief: (§1)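 Whole S. pneumoniae cells were used rather than isolated membranes. Cells were competed with drug and then labeled with Bocillin FL, and PBP bands were visualized by fluorescence imaging. IC50 is the drug concentration that inhibits Bocillin FL binding to each PBP by 50% relative to a no-drug control.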

[2] = biological target: T1, Penicillin-binding protein 1 (Staphylococcus aureus, UniProt Q53725); assay: Inhibition of bocillin FL binding to methicillin-susceptible Staphylococcus aureus ATCC 29213 penicillin-binding protein 1
T1 sequence (Q53725 whole entry): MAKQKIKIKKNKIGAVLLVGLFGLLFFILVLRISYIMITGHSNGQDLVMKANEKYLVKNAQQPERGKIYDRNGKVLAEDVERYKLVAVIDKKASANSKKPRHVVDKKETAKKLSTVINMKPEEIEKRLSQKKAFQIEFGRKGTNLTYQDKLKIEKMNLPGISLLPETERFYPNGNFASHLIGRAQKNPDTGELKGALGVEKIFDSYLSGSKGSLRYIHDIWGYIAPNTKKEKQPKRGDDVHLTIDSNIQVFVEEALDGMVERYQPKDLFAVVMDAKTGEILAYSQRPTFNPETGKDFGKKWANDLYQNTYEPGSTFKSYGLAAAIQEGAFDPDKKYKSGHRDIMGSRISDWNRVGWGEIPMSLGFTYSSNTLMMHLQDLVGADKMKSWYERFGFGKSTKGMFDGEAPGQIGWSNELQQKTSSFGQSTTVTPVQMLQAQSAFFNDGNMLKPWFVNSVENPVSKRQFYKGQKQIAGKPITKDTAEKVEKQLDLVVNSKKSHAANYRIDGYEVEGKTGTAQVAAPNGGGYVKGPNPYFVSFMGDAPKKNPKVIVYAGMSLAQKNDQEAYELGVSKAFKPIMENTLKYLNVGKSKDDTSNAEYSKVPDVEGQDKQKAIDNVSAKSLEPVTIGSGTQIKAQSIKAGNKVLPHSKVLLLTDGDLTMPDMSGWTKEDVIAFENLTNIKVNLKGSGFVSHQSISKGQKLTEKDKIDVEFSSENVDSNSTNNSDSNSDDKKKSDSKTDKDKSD
Method in brief: (§2)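 Isolated S. aureus ATCC 29213 PBPs exposed to drug over 0.001 μg/ml to 50 μg/ml, followed by Bocillin FL labeling and fluorescence imaging. IC50 is 50% inhibition of Bocillin FL binding relative to no-drug control.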

[3] = Inhibition of bocillin FL binding to penicillin-susceptible Streptococcus pneumoniae OC 8865 penicillin-binding protein 1b
Method in brief: (§3)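 S. pneumoniae OC 8865 PBPs assayed in whole cells; drug competition followed by Bocillin FL labeling and imaging of labeled PBPs. IC50 is 50% inhibition of Bocillin FL binding compared with a no-drug control.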

[4] = Inhibition of bocillin FL binding to penicillin-susceptible Streptococcus pneumoniae OC 8865 penicillin-binding protein 2a; method in brief: as §3
Streptococcus pneumoniae = assay: Antibacterial activity against penicillin-susceptible Streptococcus pneumoniae OC 8865 by CLSI method; type: functional
[5] = Inhibition of bocillin FL binding to penicillin-resistant Streptococcus pneumoniae OC 8819 penicillin-binding protein 1b; method in brief: as §1
[6] = Inhibition of bocillin FL binding to penicillin-susceptible Streptococcus pneumoniae OC 8865 penicillin-binding protein 2b; method in brief: as §3
[7] = biological target: T2, Penicillin-binding protein 4 (Staphylococcus aureus, UniProt P72355); assay: Inhibition of bocillin FL binding to methicillin-susceptible Staphylococcus aureus ATCC 29213 penicillin-binding protein 4; method in brief: as §2
T2 sequence (P72355 whole entry): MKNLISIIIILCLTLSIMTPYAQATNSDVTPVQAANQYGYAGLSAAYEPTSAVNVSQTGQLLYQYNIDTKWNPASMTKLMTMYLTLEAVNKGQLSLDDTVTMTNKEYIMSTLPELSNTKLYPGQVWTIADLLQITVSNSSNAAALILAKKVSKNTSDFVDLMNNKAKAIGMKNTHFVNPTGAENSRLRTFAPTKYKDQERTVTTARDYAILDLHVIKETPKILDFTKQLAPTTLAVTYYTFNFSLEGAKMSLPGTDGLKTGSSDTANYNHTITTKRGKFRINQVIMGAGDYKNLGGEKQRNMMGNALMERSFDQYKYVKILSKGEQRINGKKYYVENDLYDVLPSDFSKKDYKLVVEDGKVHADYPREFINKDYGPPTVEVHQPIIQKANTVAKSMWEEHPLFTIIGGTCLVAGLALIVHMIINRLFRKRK

[8] = Inhibition of bocillin FL binding to penicillin-resistant Streptococcus pneumoniae OC 8819 penicillin-binding protein 1a; method in brief: as §1
[9] = Inhibition of bocillin FL binding to penicillin-susceptible Streptococcus pneumoniae OC 8865 penicillin-binding protein 3; method in brief: as §1
[10] = Inhibition of bocillin FL binding to penicillin-resistant Streptococcus pneumoniae OC 8819 penicillin-binding protein 3; method in brief: as §1
[11] = biological target: T3, Penicillin-binding protein 1B (Pseudomonas aeruginosa, UniProt Q9X6W0); assay: Inhibition of bocillin FL binding to Pseudomonas aeruginosa PAO1 penicillin-binding protein 1b
T3 sequence (Q9X6W0 whole entry): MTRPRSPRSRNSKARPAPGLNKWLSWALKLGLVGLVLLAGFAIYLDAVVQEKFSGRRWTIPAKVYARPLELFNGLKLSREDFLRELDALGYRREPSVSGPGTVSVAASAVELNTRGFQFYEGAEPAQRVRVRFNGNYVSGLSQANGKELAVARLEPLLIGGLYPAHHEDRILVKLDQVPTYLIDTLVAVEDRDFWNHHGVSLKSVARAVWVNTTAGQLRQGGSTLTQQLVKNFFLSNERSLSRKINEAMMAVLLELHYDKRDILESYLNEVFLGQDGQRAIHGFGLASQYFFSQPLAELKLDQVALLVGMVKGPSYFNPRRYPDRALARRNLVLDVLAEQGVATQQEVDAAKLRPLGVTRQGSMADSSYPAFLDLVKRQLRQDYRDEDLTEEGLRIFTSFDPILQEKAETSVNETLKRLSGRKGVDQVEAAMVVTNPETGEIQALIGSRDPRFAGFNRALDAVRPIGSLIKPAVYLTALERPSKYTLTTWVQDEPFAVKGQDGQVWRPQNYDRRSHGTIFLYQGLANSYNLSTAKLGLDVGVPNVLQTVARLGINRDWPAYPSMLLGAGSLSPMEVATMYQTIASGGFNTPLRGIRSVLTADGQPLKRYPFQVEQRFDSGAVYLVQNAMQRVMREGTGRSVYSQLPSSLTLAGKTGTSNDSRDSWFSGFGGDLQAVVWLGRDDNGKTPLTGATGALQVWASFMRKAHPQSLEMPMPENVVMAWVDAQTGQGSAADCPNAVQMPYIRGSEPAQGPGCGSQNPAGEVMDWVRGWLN
Method in brief: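 Isolated P. aeruginosa PAO1 PBPs; drug added at 10 concentrations, 0.06 μg/ml to 32 μg/ml, before Bocillin FL labeling. Labeled PBPs imaged. IC50 is the drug level cutting Bocillin FL binding by 50% versus a no-drug sample.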

Row | SMILES | IC50 [1] | IC50 [2] | IC50 [3] | IC50 [4] | MIC (Streptococcus pneumoniae) | IC50 [5] | IC50 [6] | IC50 [7] | IC50 [8] | IC50 [9] | IC50 [10] | IC50 [11]
1 | CO/N=C(\C(=O)N[C@@H]1C(=O)N2C(C(=O)O)=C(CSc3nc(=O)c(O)nn3C)CS[C@H]12)c1csc(N)n1 (stereo in doubt) [CEFTRIAXONE] | 0.01 µg/mL (≈ 0.018 µM) | 0.902 µM | 0.03 µg/mL (≈ 0.0541 µM) | 0.1 µg/mL (≈ 0.18 µM) | 0.03 µg/mL (≈ 0.0541 µM) | 0.02 µg/mL (≈ 0.0361 µM) | > 1 µg/mL | 18 µM | 0.02 µg/mL (≈ 0.0361 µM) | 0.02 µg/mL (≈ 0.0361 µM) | 0.01 µg/mL (≈ 0.018 µM) | –
2 | CC(C)(O/N=C(\C(=O)N[C@@H]1C(=O)N2C(C(=O)[O-])=C(C[n+]3ccccc3)CS[C@H]12)c1csc(N)n1)C(=O)O [CEFTAZIDIME] | – | – | – | – | – | – | – | – | – | – | – | 9.15 µM
3 | Nc1nc(/C(=N/O)C(=O)N[C@@H]2C(=O)N3C(C(=O)O)=C(/C=C4\CCN([C@@H]5CCNC5)C4=O)CS[C@H]23)ns1 [CEFTOBIPROLE] | 0.03 µg/mL (≈ 0.0561 µM) | 0.187 µM | 0.05 µg/mL (≈ 0.0935 µM) | 0.03 µg/mL (≈ 0.0561 µM) | 0.008 µg/mL (≈ 0.015 µM) | – | 0.06 µg/mL (≈ 0.112 µM) | 1.87 µM | 0.1 µg/mL (≈ 0.187 µM) | 0.02 µg/mL (≈ 0.0374 µM) | 0.01 µg/mL (≈ 0.0187 µM) | 0.935 µM
